Data on 89 compounds can be found in ChEMBL document CHEMBL3272316, “Oxime ether derivatives, a new class of nonsteroidal antiinflammatory compounds” (J Med Chem, 1977).

As a reminder, the LD50 is the dose at which mortality reaches 50%. As a reminder, the ED50 is the dose at which the effect has come halfway, by size or by number of responders. The term inhibition in vivo denotes the drop in the measured response relative to a control, in per cent.

Some results are limits rather than exact numbers.

Tested on in the first data set: not listed separately
As to the kind of experiment: Toxicity in ip dosed mouse. The conditions noted are these: in vivo. The data set is classed as organism-based. The gist of the method: (§1)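 Mice; LD50 derived by Horn's method. Amine compounds were tested as hydrochloride salts, with one exception given as the free base.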
Regarding `C/C(=N\OCC(=O)OCCN(C)C)c1ccc(Cl)cc1` [CLOXIMATE], the LD50 is above 320 mg/kg.

A further data set is filed under the species Rattus norvegicus. As to the kind of experiment: Toxicity in rat assessed as effects on gastrointestinal mucosa. Format: organism-based, Intestinal mucosa. The conditions noted are these: in vivo.
Consider `C/C(=N\OCC(=O)OCCN(C)C)c1ccc(Cl)cc1` [CLOXIMATE], for which the Activity entry is “Non-toxic”.

The test system of the next data set is Mus musculus. Description: Neurotoxicity in po dosed mouse. The data set is classed as toxicity, organism-based. Particulars: in vivo. The gist of the method:
(§2)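 Mice were assessed by a modified Irwin observational method.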
Turning to `C/C(=N\OCC(=O)OCCN(C)C)c1ccc(Cl)cc1` [CLOXIMATE], the ED50 is above 1000 mg/kg.

The species entered for another data set is Rattus norvegicus. As to the kind of experiment: Toxicity in rat assessed as effect on emptying rate of stomach. Format: organism-based. Particulars: in vivo.
`C/C(=N\OCC(=O)OCCN(C)C)c1ccc(Cl)cc1` [CLOXIMATE]: the Activity result is “Non-toxic”.

In another data set the test system is Rattus norvegicus. As to the kind of experiment: Antiinflammatory activity in rat assessed as inhibition of carrageenan-induced paw edema at 50 mg/kg, po administered 1 hr prior challenge measured 3 hrs post challenge. The data set is classed as functional.
Settings: not given
The gist of the method: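 Rats of 180-220 g, four per group, were given 50 mg/kg orally in 1% tragacanth vehicle 1 h before intraplantar injection of 0.05 mL of 1% carrageenan. Hind-paw edema was measured 3 h after injection and reported as percent inhibition (Winter method).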
Background: Carrageenan injected into the paw causes an acute inflammation.
For the compound `C/C(=N\NCC(=O)O)c1ccc(C2CCCCC2)c(Cl)c1`, the inhibition in vivo at 50 mg/kg was below 20%.
On to `C/C(=N\OCC(=O)O)c1ccc(S(C)(=O)=O)cc1`, for which the inhibition in vivo at 50 mg/kg is 20%.
In the case of `C/C(=N\OCC(=O)O)c1ccccc1O`, the inhibition in vivo at 50 mg/kg is below 20%.
The same measure, in the same setting: with `C/C(=N\OCC(C)O)c1ccc(Cl)cc1` (configuration not stated) the figure was below 20%.
`C/C(=N\OCC(N)=O)c1ccc(F)cc1`: the inhibition in vivo at 50 mg/kg turned out to be 20%.
For `C/C(=N\OCC(=O)O)c1cccc(Cl)c1`, the inhibition in vivo at 50 mg/kg was 20%.
Same read-out and setting: with `C/C(=N\OCC(=O)O)c1ccc(N(C)C)cc1` the figure was below 20%.
Same read-out and setting: with `C/C(=N\OCC(=O)O)c1ccc(C)cc1` the figure was 20%; with `CCCCC/C(=N\OCC(=O)O)c1ccc(Cl)cc1`, below 20%; with `O=C(O)C#Cc1ccc(Cl)cc1`, below 20%.
Turning to `O=C(O)CO/N=C\c1ccc(Cl)s1`, the inhibition in vivo at 50 mg/kg is below 20%.
Still for that read-out and setting: under `O=C(O)CON=C1CCCCC1` stands below 20%; under `C/C(=N\OCC(=O)O)c1ccccc1`, below 20%.
Still for that read-out and setting: under `CC(C)=NOCC(=O)O` stands 20%; under `C/C(=N\OCC(=O)O)c1ccc(C2CC2)cc1`, below 20%; under `C/C(=N\OCCCCO)c1ccc(Cl)cc1`, below 20%.
On the same count and under the same terms, under `C/C(=N\OCC(=O)O)c1ccc(N)cc1` stands 20%; under `O=C(O)CO/N=C/c1ccccc1Cl`, below 20%.
Regarding `O=C(O)CO/N=C/c1ccc([N+](=O)[O-])cc1`, the inhibition in vivo at 50 mg/kg was below 20%.
Same read-out and setting: under `C/C(=N\OCC(=O)O)c1ccc(O)cc1` stands below 20%.
In the case of `O=C(O)CO/N=C1\CCc2cc(Cl)ccc21`, the inhibition in vivo at 50 mg/kg was below 20%.
Still for that read-out and setting: with `C/C(=N/OCCO)c1ccc(Cl)s1` the figure was below 20%; with `C/C(=N\OCC(=O)O)c1ccc(C2CCCCC2)c(Cl)c1`, below 20%; with `CSc1ccc(/C(C)=N/OCC(=O)O)cc1`, below 20%.
Regarding `C/C(=N\OCC(=O)O)c1ccc(CC2CCCCC2)cc1`, the inhibition in vivo at 50 mg/kg is below 20%.
The same measure, in the same setting: under `C/C(=N\OCC(=O)O)c1ccc(Cl)c(C)c1` stands 20%.
On the same count and under the same terms, with `CC(=O)Nc1ccc(/C(C)=N/OCC(=O)O)cc1` the figure was below 20%; with `C/C(=N\OCC(=O)O)c1ccc([N+](=O)[O-])cc1`, below 20%.
Same read-out and setting: with `CN(C)c1ccc(/C=N/OCC(=O)O)cc1` the figure was below 20%; with `C/C(=N\OCC(N)=O)c1ccccc1`, below 20%; with `C/C(=N\OCC(=O)O)c1ccccc1C(=O)O`, below 20%.
For the compound `C/C(=C\CCC(=O)O)c1ccc(Cl)cc1`, the inhibition in vivo at 50 mg/kg was below 20%.
Still for that read-out and setting: under `C/C(=N\OCC(=O)O)c1c[nH]c2ccccc12` stands below 20%.
Still for that read-out and setting: with `C/C(=N\OCC(=O)O)c1ccccc1Cl` the figure was below 20%.
With `C/C(=N/OCC(=O)O)c1ccc(Cl)s1`, the inhibition in vivo at 50 mg/kg was below 20%.
As to `C/C(=N\OCC(=O)O)c1ccc(F)c(N)c1`, the inhibition in vivo at 50 mg/kg amounted to 20%.
Same read-out and setting: under `OCCO/N=C\c1ccc(Cl)cc1` stands below 20%; under `O=C(O)CO/N=C/c1cccc2ccccc12`, below 20%; under `C/C(=N\OCC(=O)O)c1ccc(C(C)(C)C)cc1`, below 20%.
For the compound `CC/C(=N\OCC(=O)O)c1ccc(Cl)cc1`, the inhibition in vivo at 50 mg/kg was below 20%.
Consider `C/C(=N\OCC(=O)OCCN(C)C)c1ccc(F)cc1`, for which the inhibition in vivo at 50 mg/kg was 20%.
Still for that read-out and setting: under `COc1ccc(/C(C)=N/OCC(=O)O)cc1` stands below 20%; under `C/C(=N\OCC(=O)O)c1ccc(C#N)cc1`, below 20%.
Same read-out and setting: under `C/C(=N\OCC(=O)O)c1cccc2ccccc12` stands 20%.

The species named for the next data set is Canis familiaris. Description: Toxicity in dog assessed as effect on emptying rate of stomach. Format: organism-based, Canis lupus familiaris. Particulars: in vivo.
In the case of `C/C(=N\OCC(=O)OCCN(C)C)c1ccc(Cl)cc1` [CLOXIMATE], the Activity result was “Non-toxic”.

The next data set concerns Rattus norvegicus. As to the kind of experiment: Antiinflammatory activity in po dosed rat assessed as inhibition of carrageenan-induced paw edema compound administered 1 hr prior challenge measured 3 hrs post challenge. The data set is classed as functional.
Settings: not given
The gist of the method:
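Rats of 180-220 g received oral doses in a series, in 1% tragacanth vehicle, 1 h before intraplantar injection of 0.05 mL of 1% carrageenan. Paw edema was measured at 3 h. ED50 (mg/kg) was derived graphically from the dose-inhibition curve, with 95% confidence limits by Finney's method for some compounds. Amines were tested as hydrochlorides.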
On to `C/C(=N\OCC(N)=O)c1ccc(Cl)cc1`, for which the 50% effective dose (ED50) is 24 mg/kg.
On the same count and under the same terms, under `CCOC(=O)CO/N=C(\C)c1ccc(Cl)cc1` stands 32 mg/kg; under `C/C(=N\OC(C)(C)C(=O)O)c1ccc(Cl)cc1`, 42 mg/kg; under `C/C(=N\OCCCCCC(=O)O)c1ccc(Cl)cc1`, 92 mg/kg.
The same measure, in the same setting: under `C/C(=N\OCC(=O)O)c1ccc(C(F)(F)F)cc1` stands 120 mg/kg; under `C/C(=N\OCC(=O)O)c1ccc(Cl)cc1Cl`, 120 mg/kg.
Same read-out and setting: with `CCCOC(=O)CO/N=C(\C)c1ccc(Cl)cc1` the figure was 14 mg/kg; with `C/C(=N\OCC(=O)OCCN(C)C)c1ccc(Br)cc1`, 47 mg/kg.
On to `C/C(=N\OCC(=O)OCCN1CCN(C)CC1)c1ccc(Cl)cc1.Cl`, for which the median effective dose (ED50) was determined as 54 mg/kg.
The same measure, in the same setting: under `C/C(=N\OCCO)c1ccc(Cl)s1` stands 60 mg/kg.
Still for that read-out and setting: under `OCCO/N=C/c1ccc(Cl)cc1` stands 90 mg/kg; under `C/C(=N\OCC(=O)OC(C)C)c1ccc(Cl)cc1`, 50 mg/kg.
Same read-out and setting: with `C/C(=C\CC(=O)O)c1ccc(Cl)cc1` the figure was 70 mg/kg.
As for `COC(=O)CO/N=C(\C)c1ccc(Cl)cc1`, the ED50 is 24 mg/kg.
Turning to `C/C(=N\OCC(=O)O)c1ccc(Br)cc1`, the ED50 turned out to be 27 mg/kg.
On the same count and under the same terms, with `C/C(=N\OCC(=O)OCCN(C)C)c1ccc(Cl)c(Cl)c1` the figure was 80 mg/kg.
On to `CNC(=O)CO/N=C(\C)c1ccc(Cl)cc1`, for which the ED50 is 70 mg/kg.
Still for that read-out and setting: under `C/C(=N\OCC(=O)O)c1ccc(Cl)cc1` stands 28 mg/kg; under `CCCCC1C(=O)N(c2ccccc2)N(c2ccccc2)C1=O` [PHENYLBUTAZONE], 34 mg/kg; under `C/C(=N\NCC(=O)O)c1ccc(Cl)cc1`, 22 mg/kg.
The same measure, in the same setting: under `C/C(=N\OCC(N)=O)c1ccc(Cl)c(Cl)c1` stands 55 mg/kg.
The same measure, in the same setting: under `C/C(=N\OCC(=O)OCCNC1CCCCC1)c1ccc(Cl)cc1.Cl` stands 26 mg/kg; under `COC(=O)CO/N=C(\C)c1ccc(Br)cc1`, 14 mg/kg.
For the compound `O=C(O)CO/N=C/c1ccc(Br)cc1`, the ED50 turned out to be 46 mg/kg.
Still for that read-out and setting: with `COC(=O)OCCO/N=C(\C)c1ccc(Cl)cc1` the figure was 33 mg/kg; with `CC(=O)OCCO/N=C(\C)c1ccc(Cl)cc1`, 43 mg/kg; with `C/C(=N\OCC(=O)OCC(C)(C)N(C)C)c1ccc(Cl)cc1.Cl`, 27 mg/kg.
On the same count and under the same terms, with `C/C(=N\OCC(=O)OCCCCCCN(C)C)c1ccc(Cl)cc1` the figure was 66 mg/kg; with `CC(C)Cc1ccc(CC(=O)O)cc1` [IBUFENAC], 98 mg/kg.
The same measure, in the same setting: under `C/C(=N\OCC(N)=O)c1ccc(Br)cc1` stands 62 mg/kg; under `CC(C)Cc1ccc(C(C)C(=O)O)cc1` (configuration not stated) [IBUPROFEN], 25 mg/kg; under `C/C(=N\OCC(=O)OCCN1CCOCC1)c1ccc(Cl)cc1.Cl`, 44 mg/kg.
Consider `C/C(=N\OC(C)C(=O)O)c1ccc(Cl)cc1` (configuration not stated), for which the ED50 was 55 mg/kg.
The same measure, in the same setting: under `C/C(=N\OCC(=O)O)c1ccc(F)cc1` stands 85 mg/kg; under `O=C(O)CO/N=C/c1ccc(Cl)cc1`, 45 mg/kg.
On the same count and under the same terms, with `C/C(=N\OCCCC(=O)O)c1ccc(Cl)cc1` the figure was 58 mg/kg; with `C/C(=N\OCCOC(=O)C(C)(C)C)c1ccc(Cl)cc1`, 38 mg/kg; with `C/C(=N\OCCO)c1ccc(Cl)cc1`, 29 mg/kg.
The same measure, in the same setting: under `C/C(=N\OCC(=O)OCCN(C)C)c1ccc(Cl)cc1` [CLOXIMATE] stands 34 mg/kg; under `C/C(=N\OCC(=O)O)c1ccc(Cl)c(Cl)c1`, 65 mg/kg; under `CNCCOC(=O)CO/N=C(\C)c1ccc(Cl)cc1.Cl`, 26 mg/kg.
For `C/C(=N\OCC(=O)O)c1ccc(Cl)s1`, the ED50 was 34 mg/kg.
The same measure, in the same setting: under `O=C(O)CN/N=C/c1ccc(Cl)cc1` stands 25 mg/kg.
Same read-out and setting: with `C/C(=N\OCCC(=O)O)c1ccc(Cl)cc1` the figure was 80 mg/kg; with `C/C(=N\OCC(=O)N(C)C)c1ccc(Cl)cc1`, 120 mg/kg.

Tested on in the next data set: not listed separately
As to the kind of experiment: Toxicity in po dosed mouse. Format: organism-based. The conditions noted are these: in vivo. The gist of the method: as §1
As for `C/C(=N\OCC(=O)OCCN(C)C)c1ccc(Cl)cc1` [CLOXIMATE], the LD50 is above 1000 mg/kg.

For a further data set, the species on record is Canis familiaris. Description: Toxicity in dog assessed as effects on gastrointestinal mucosa. The data set is classed as organism-based, Canis lupus familiaris, Intestinal mucosa. The conditions noted are these: in vivo.
`C/C(=N\OCC(=O)OCCN(C)C)c1ccc(Cl)cc1` [CLOXIMATE]: the Activity entry is listed as “Non-toxic”.

Another data set has as its system Mus musculus. As to the kind of experiment: Neurotoxicity in ip dosed mouse. Particulars: in vivo. Format: toxicity, organism-based. The gist of the method:
as §2
Consider `C/C(=N\OCC(=O)OCCN(C)C)c1ccc(Cl)cc1` [CLOXIMATE], for which the 50% effective dose (ED50) is above 320 mg/kg.
